Assay [1] concerns Candida albicans. In words: Compound was evaluated for antifungal activity against Candida albicans IFO 1594 as diameter of inhibition zone at a concentration 0.1 ug/disk; SE means slightly effective. Type of assay: functional, organism-based. The gist of the method: (§1)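 Disk-diffusion assay against the fungal strain named in the line. Inhibition-zone diameter was measured after 48 h incubation and is the mean of two samples. Scoring codes used: not effective, slightly effective, incomplete inhibition.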

For assay [2], the system named is Candida albicans. In words: Compound was evaluated for antifungal activity against Candida albicans IFO 1594 as diameter of inhibition zone at a concentration 10 ug/disk and showed incomplete inhibition. The assay is classed as functional. An outline of the steps:
as §1

Assay [3] has as its system Saccharomyces cerevisiae. In words: Compound was evaluated for antifungal activity against Saccharomyces cerevisiae IAM 4861 as diameter of inhibition zone at a concentration 0.1 ug/disk and showed incomplete inhibition. Type of assay: functional. The gist of the method:
as §1

Assay [4] concerns Aspergillus fumigatus. Kind of assay: Compound was evaluated for antifungal activity against Aspergillus fumigatum R-1301 as diameter of inhibition zone at a concentration 0.1 ug/disk. The assay is classed as functional. An outline of the steps:
as §1

In assay [5] the test system is Saccharomyces cerevisiae. Kind of assay: Compound was evaluated for antifungal activity against Saccharomyces cerevisiae IAM 4861 as diameter of inhibition zone at a concentration 10 ug/disk and showed incomplete inhibition. Type of assay: functional. An outline of the steps:
as §1

Assay [6] relates to Penicillium citrinum. In words: Compound was evaluated for antifungal activity against penicillium ctrinum R-3703 as diameter of inhibition zone at a concentration 10 ug/disk. The assay is classed as functional. The gist of the method:
as §1

In assay [7] the test system is Penicillium citrinum. Kind of assay: Compound was evaluated for antifungal activity against penicillium ctrinum R-3703 as diameter of inhibition zone at a concentration 1 ug/disk and showed incomplete inhibition. The assay is classed as functional. An outline of the steps: as §1
Assay [8] concerns Candida albicans. Kind of assay: Compound was evaluated for antifungal activity against Candida albicans IFO 1594 as diameter of inhibition zone at a concentration 1 ug/disk and showed incomplete inhibition. Type of assay: functional. An outline of the steps: as §1
Assay [9] deals with Fusarium solani. Kind of assay: Compound was evaluated for antifungal activity against Fusarium solani R-2800 as diameter of inhibition zone at a concentration 0.1 ug/disk; NE means not effective. The assay is classed as functional, organism-based. The gist of the method:
as §1

Assay [10] concerns Fusarium solani. Kind of assay: Compound was evaluated for antifungal activity against Fusarium solani R-2800 as diameter of inhibition zone at a concentration 1 ug/disk; NE means not effective. Type of assay: functional, organism-based. The gist of the method: as §1
Assay [11] has as its system Fusarium solani. Kind of assay: Compound was evaluated for antifungal activity against Fusarium solani R-2800 as diameter of inhibition zone at a concentration 10 ug/disk; NE means not effective. The assay is classed as functional, organism-based. The gist of the method:
as §1

Assay [12] deals with Saccharomyces cerevisiae. Kind of assay: Compound was evaluated for antifungal activity against Saccharomyces cerevisiae IAM 4861 as diameter of inhibition zone at a concentration 1 ug/disk and showed incomplete inhibition. The assay is classed as functional. The gist of the method: as §1
The subject of assay [13] is Aspergillus fumigatus. Kind of assay: Compound was evaluated for antifungal activity against Aspergillus fumigatum R-1301 as diameter of inhibition zone at a concentration 1 ug/disk. The assay is classed as functional. The gist of the method:
as §1

The test system of assay [14] is Aspergillus fumigatus. Kind of assay: Compound was evaluated for antifungal activity against Aspergillus fumigatum R-1301 as diameter of inhibition zone at a concentration 10 ug/disk. The assay is classed as functional. The gist of the method:
as §1

Assay [15] relates to Penicillium citrinum. Kind of assay: Compound was evaluated for antifungal activity against penicillium ctrinum R-3703 as diameter of inhibition zone at a concentration 0.1 ug/disk and showed incomplete inhibition. Type of assay: functional. The gist of the method: as §1

The source made the active and inactive calls. The rule behind the calls is not given here.

Turning to `CO\C=C(C(=O)OC)/C(C)=C(\C=C\c1ccccc1)OC` [9-METHOXYSTROBILURIN A], the Inhibition zone result in the assay on Candida albicans [1] is “Slightly Effective”; in the assay on Candida albicans [2] it was 42 mm; in the assay on Saccharomyces cerevisiae [3] it was 13 mm; in the assay with Aspergillus fumigatus [4], 16 mm; in the assay with Saccharomyces cerevisiae [5], 44 mm; with Penicillium citrinum [6], 33 mm. The Inhibition zone with Penicillium citrinum [7] amounted to 23 mm; in the assay with Candida albicans [8], 32 mm; with Saccharomyces cerevisiae [12], 39 mm; with Aspergillus fumigatus [13], 28 mm; with Aspergillus fumigatus [14], 38 mm; with Penicillium citrinum [15], 19 mm. Moreover, the Inhibition zone result in the assay on Fusarium solani [9], in the assay with Fusarium solani [10] and in the assay on Fusarium solani [11] was “inactive” in each case.

Values taken from ChEMBL document CHEMBL1135962, “The first synthesis and antifungal activities of 9-methoxystrobilurin-type beta-substituted beta-methoxyacrylate” (2002).
